Measurements: ChEMBL document CHEMBL1130313, “1-[(omega-aminoalkyl)amino]-4-[N-(omega-aminoalkyl)carbamoyl]-9-oxo-9, 10-dihydroacridines as intercalating cytotoxic agents: synthesis, DNA binding, and biological evaluation” (J Med Chem, 1997)

Columns and labels:
[1] = Partition coefficient (logP); type: physicochemical; settings: octanol/water
Nucleic Acid [2] = assay: Concentration required to give 50% fluorescence quenching of bound ethidium for [ethidium]: [poly(dA-dT)]2 DNA in ratio of 0.1:1 at pH 5; type: nucleic-acid assay
Summary of the method: (§1)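 Q (quenching) assay at pH 5: DNA at 20 μM DNAp (CT-DNA, [poly(dA-dT)]2 or [poly(dG-dC)]2) with 2 μM ethidium bromide. Buffer is 9.3 mM NaCl, 2 mM NaOAc, 0.1 mM EDTA, 0.01 M ionic strength. Drug (stock ~5 mM in DMSO) is added serially at 20 °C. Fluorescence is read with excitation 546 nm and emission 595 nm. Q is the concentration halving bound-ethidium fluorescence; mean of three.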

L1210 = assay: Cytotoxic potency required to inhibit L1210 cell growth by 50% after cell drug contact for 48 hrs; type: functional, cell-based; settings: Mus musculus, L1210, 48 h
Summary of the method: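 Mouse L1210 leukemia cells at 5 × 10^4 cells/mL were exposed for 48 h at 37 °C to aqueous drug solutions (≤0.5% v/v DMSO). Surviving cells were counted by Coulter counter against drug-free controls to give IC50. Assays were done in duplicate.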

HT-29 = assay: Cytotoxic potency required to inhibit HT-29 cell growth by 50% after cell drug contact for 144 hrs; type: functional, cell-based; settings: Homo sapiens, HT-29, 144 h
Nucleic Acid [3] = assay: Concentration required to give 50% fluorescence quenching of bound ethidium for [ethidium]: [(poly dG-dC)]2 DNA in ratio of 0.1:1 at pH 5; type: nucleic-acid assay; summary of the method: as §1
G-361 = assay: Cytotoxic potency required to inhibit G-361 cell growth by 50%; type: functional, cell-based; settings: Homo sapiens
Summary of the method: (§2)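 Human ovarian carcinoma (A2780, CH1, SKOV-3) or melanoma G-361 cells were plated at 100-5000 cells and allowed to adhere overnight. Aqueous drug at pH 7.0, diluted from DMSO stock, was applied at various concentrations for 96 h continuous exposure at 37 °C. Growth was measured by sulforhodamine B protein staining. IC50 is 50% growth inhibition versus untreated controls.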

Calf thymus DNA [4] = assay: Inhibitory concentration against ethidium:calf thymus DNA (1.26:1) binding at pH 5; type: nucleic-acid assay; settings: Bos taurus
Summary of the method: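 Ethidium displacement at pH 5: 1.26 μM ethidium bromide with 1 μM CT-DNA in 9.3 mM NaCl, 2 mM NaOAc, 0.1 mM EDTA. Drug (stock ~5 mM in DMSO) is added serially at 20 °C. Fluorescence is read with excitation 546 nm and emission 595 nm. C50 is the concentration reducing bound-ethidium fluorescence by 50%; mean of three.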

SK-OV-3 = assay: Cytotoxic potency required to inhibit SKOV-3 cell growth 50%; type: functional, cell-based; settings: Homo sapiens; summary of the method: as §2
Calf thymus DNA [5] = assay: Inhibitory concentration against ethidium:Calf thymus DNA(1.26:1) binding at pH 7; type: nucleic-acid assay; settings: Bos taurus
Summary of the method: (§3)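 Ethidium displacement at pH 7: 1.26 μM ethidium bromide with 1 μM CT-DNA in 10 mM TES, 0.1 mM EDTA. Drug (stock ~5 mM in DMSO) is titrated in at 20 °C. Read-out is excitation 546 nm, emission 595 nm. C50 is the drug concentration cutting bound-ethidium fluorescence by 50%; mean of three determinations.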

CH1 [6] = assay: Cytotoxic potency required to inhibit CH1 cell growth by 50%; type: functional, cell-based; settings: Homo sapiens; summary of the method: as §2
Calf thymus DNA [7] = assay: Inhibitory concentration against ethidium:Calf thymus DNA(0.1:1) binding at pH 5; type: nucleic-acid assay; settings: Bos taurus; summary of the method: as §1
A2780 = assay: Cytotoxic potency required to inhibit A2780 cell growth by 50% after cell drug contact for 96 hrs; type: functional, cell-based; settings: Homo sapiens, A2780, 96 h; summary of the method: as §2
Calf thymus DNA [8] = assay: Inhibitory concentration against ethidium:Calf thymus DNA (1.26:1) binding at pH 7; type: nucleic-acid assay; settings: Bos taurus; summary of the method: as §3
CH1 [9] = assay: Cytotoxic potency against CH1 cell proliferation; type: functional, cell-based; settings: Homo sapiens; summary of the method: as §2

## O=C(NCCNCCO)c1ccc(NCCNCCO)c2c(O)c3ccccc3nc12
[1]
  logP: 3.15
Nucleic Acid [2]
  Q: 2.6 µM
L1210
  IC50: 4000 nM
HT-29
  IC50: > 23000 nM
Nucleic Acid [3]
  Q: 4.1 µM
G-361
  IC50: 15500 nM
Calf thymus DNA [4]
  C50: 1.7 µM
SK-OV-3
  IC50: 21500 nM
Calf thymus DNA [5]
  C50: 0.36 µM
CH1 [6]
  IC50: 165 nM
Calf thymus DNA [7]
  Q: 3.2 µM
A2780
  IC50: 4800 nM

## COc1cc(NS(C)(=O)=O)ccc1Nc1c2ccccc2nc2ccccc12
Nucleic Acid [2]
  Q: 25 µM
Nucleic Acid [3]
  Q: 4.5 µM
Calf thymus DNA [4]
  C50: 8.9 µM
Calf thymus DNA [7]
  Q: 3.8 µM

## O=C(NCCN1CCCCC1)c1ccc(NCCN2CCCCC2)c2c(O)c3ccccc3nc12
[1]
  logP: 7.73
Nucleic Acid [2]
  Q: 3.4 µM
L1210
  IC50: 1200 nM
HT-29
  IC50: 450 nM
Calf thymus DNA [8]
  C50: 0.28 µM
Nucleic Acid [3]
  Q: 5.6 µM
G-361
  IC50: 670 nM
Calf thymus DNA [4]
  C50: 0.83 µM
SK-OV-3
  IC50: 620 nM
CH1 [6]
  IC50: 1200 nM
Calf thymus DNA [7]
  Q: 4.4 µM
A2780
  IC50: 24 nM

## Cn1cc(NC(=O)c2cc(NC(=O)c3cc(NC=O)cn3C)cn2C)cc1C(=O)NCCC(=N)N
Nucleic Acid [2]
  Q: 1.6 µM
Calf thymus DNA [8]
  C50: 1.3 µM
Nucleic Acid [3]
  Q: 130 µM
Calf thymus DNA [4]
  C50: 5 µM
Calf thymus DNA [7]
  Q: 39.5 µM

## Nc1ccc2cc3ccc(N)cc3nc2c1
Nucleic Acid [2]
  Q: 24 µM
Nucleic Acid [3]
  Q: 14 µM
Calf thymus DNA [7]
  Q: 20 µM

## O=c1c2ccccc2[nH]c2ccccc12 [ACRIDONE]
Nucleic Acid [2]
  Q: > 500 µM
L1210
  IC50: > 100000 nM
Nucleic Acid [3]
  Q: 340 µM
G-361
  IC50: > 100000 nM
SK-OV-3
  IC50: > 100000 nM
CH1 [6]
  IC50: 77000 nM
Calf thymus DNA [7]
  Q: > 400 µM
A2780
  IC50: > 100000 nM

## Nc1ccc2c(O)c3ccc(N)cc3nc2c1
Nucleic Acid [2]
  Q: > 400 µM
L1210
  IC50: 35000 nM
Calf thymus DNA [8]
  C50: 630 µM
Nucleic Acid [3]
  Q: 280 µM
Calf thymus DNA [4]
  C50: 660 µM
SK-OV-3
  IC50: > 100000 nM
CH1 [6]
  IC50: > 100000 nM
Calf thymus DNA [7]
  Q: 340 µM
A2780
  IC50: 37000 nM

## CN(C)CCNC(=O)c1ccc(NCCN(C)C)c2c(O)c3cc(O)ccc3nc12
[1]
  logP: 4.77
Nucleic Acid [2]
  Q: 4.4 µM
L1210
  IC50: 140 nM
HT-29
  IC50: 2000 nM
Calf thymus DNA [8]
  C50: 0.37 µM
Nucleic Acid [3]
  Q: 5.4 µM
G-361
  IC50: 300 nM
Calf thymus DNA [4]
  C50: 2.2 µM
SK-OV-3
  IC50: 170 nM
CH1 [6]
  IC50: 640 nM
Calf thymus DNA [7]
  Q: 4.8 µM
A2780
  IC50: 51 nM

## CN(C)CCNC(=O)c1ccc(N(C)CCN(C)C)c2c(O)c3ccccc3nc12
[1]
  logP: 4.21
Nucleic Acid [2]
  Q: 13 µM
L1210
  IC50: 1650 nM
HT-29
  IC50: 3000 nM
Calf thymus DNA [8]
  C50: 0.94 µM
Nucleic Acid [3]
  Q: 15 µM
G-361
  IC50: 1500 nM
Calf thymus DNA [4]
  C50: 4.8 µM
SK-OV-3
  IC50: 1000 nM
CH1 [6]
  IC50: 3400 nM
Calf thymus DNA [7]
  Q: 14 µM
A2780
  IC50: 410 nM

## N=C(N)c1ccc(/N=N/Nc2ccc(C(=N)N)cc2)cc1
Nucleic Acid [2]
  Q: 5 µM
Calf thymus DNA [8]
  C50: 1.5 µM
Nucleic Acid [3]
  Q: 19 µM
Calf thymus DNA [4]
  C50: 4.4 µM
Calf thymus DNA [7]
  Q: 9 µM

## COc1ccc2nc3c(C(=O)NCCN(C)C)ccc(NCCN(C)C)c3c(O)c2c1
[1]
  logP: 5.32
Nucleic Acid [2]
  Q: 5.3 µM
L1210
  IC50: 410 nM
HT-29
  IC50: 500 nM
Calf thymus DNA [8]
  C50: 0.69 µM
Nucleic Acid [3]
  Q: 6.5 µM
G-361
  IC50: 1250 nM
Calf thymus DNA [4]
  C50: 3.1 µM
SK-OV-3
  IC50: 420 nM
CH1 [6]
  IC50: 490 nM
Calf thymus DNA [7]
  Q: 5.8 µM
A2780
  IC50: 57 nM

## O=C(NCCN1CCOCC1)c1ccc(NCCN2CCOCC2)c2c(O)c3ccccc3nc12
[1]
  logP: 4.42
Nucleic Acid [2]
  Q: 3.7 µM
L1210
  IC50: 440 nM
HT-29
  IC50: 4500 nM
Calf thymus DNA [8]
  C50: 3.7 µM
Nucleic Acid [3]
  Q: 6 µM
G-361
  IC50: 7200 nM
Calf thymus DNA [4]
  C50: 16 µM
SK-OV-3
  IC50: 7400 nM
CH1 [6]
  IC50: 1250 nM
Calf thymus DNA [7]
  Q: 4.8 µM
A2780
  IC50: 1500 nM

## CCN(CC)CCNC(=O)c1ccc(NCCN(CC)CC)c2c(O)c3ccccc3nc12
[1]
  logP: 7.25
Nucleic Acid [2]
  Q: 19 µM
L1210
  IC50: 3300 nM
HT-29
  IC50: 5700 nM
Calf thymus DNA [8]
  C50: 2.3 µM
Nucleic Acid [3]
  Q: 36 µM
G-361
  IC50: 6200 nM
Calf thymus DNA [4]
  C50: 20 µM
SK-OV-3
  IC50: 2400 nM
CH1 [6]
  IC50: 1250 nM
Calf thymus DNA [7]
  Q: 27 µM
A2780
  IC50: 760 nM

## c1ccc2nc3ccccc3cc2c1 [ACRIDINE]
Nucleic Acid [2]
  Q: 26 µM
Calf thymus DNA [8]
  C50: 320 µM
Nucleic Acid [3]
  Q: 22 µM
Calf thymus DNA [4]
  C50: 142 µM
Calf thymus DNA [7]
  Q: 24 µM
A2780
  IC50: > 100000 nM

## CN(C)CCNC(=O)c1ccc(NCCN(C)C)c2c(=O)c3ccccc3[nH]c12
[1]
  logP: 5.12
Nucleic Acid [2]
  Q: 3.1 µM
L1210
  IC50: 44 nM
HT-29
  IC50: 94 nM
Calf thymus DNA [8]
  C50: 0.34 µM
Nucleic Acid [3]
  Q: 3.5 µM
G-361
  IC50: 15 nM
CH1 [9]
  IC50: 20 nM
Calf thymus DNA [4]
  C50: 1.1 µM
SK-OV-3
  IC50: 400 nM
Calf thymus DNA [7]
  Q: 3.3 µM
A2780
  IC50: 15 nM

## CN(C)CCNC(=O)c1ccc(NCCN(C)C)c2c(O)c3cc([N+](=O)[O-])ccc3nc12
[1]
  logP: 5.68
Nucleic Acid [2]
  Q: 1.8 µM
L1210
  IC50: 460 nM
HT-29
  IC50: 190 nM
Calf thymus DNA [8]
  C50: 0.17 µM
Nucleic Acid [3]
  Q: 2.4 µM
G-361
  IC50: 1800 nM
Calf thymus DNA [4]
  C50: 0.61 µM
SK-OV-3
  IC50: 210 nM
CH1 [6]
  IC50: 175 nM
Calf thymus DNA [7]
  Q: 2.1 µM
A2780
  IC50: 42 nM

## CN(C)CCNC(=O)c1ccc(NCCNCCO)c2c(O)c3ccccc3nc12
[1]
  logP: 4.09
Nucleic Acid [2]
  Q: 3.8 µM
L1210
  IC50: 35 nM
HT-29
  IC50: 140 nM
Calf thymus DNA [8]
  C50: 0.35 µM
Nucleic Acid [3]
  Q: 4.7 µM
G-361
  IC50: 280 nM
Calf thymus DNA [4]
  C50: 2 µM
SK-OV-3
  IC50: 170 nM
CH1 [6]
  IC50: 16 nM
Calf thymus DNA [7]
  Q: 4.2 µM
A2780
  IC50: 17 nM

## CN(C)CCCNC(=O)c1ccc(NCCCN(C)C)c2c(O)c3ccccc3nc12
[1]
  logP: 5.76
Nucleic Acid [2]
  Q: 3.2 µM
L1210
  IC50: 520 nM
HT-29
  IC50: 580 nM
Calf thymus DNA [8]
  C50: 0.38 µM
Nucleic Acid [3]
  Q: 6.6 µM
G-361
  IC50: 3600 nM
Calf thymus DNA [4]
  C50: 3.2 µM
SK-OV-3
  IC50: 400 nM
CH1 [6]
  IC50: 335 nM
Calf thymus DNA [7]
  Q: 4.8 µM
A2780
  IC50: 110 nM

## O=C1c2c(O)ccc(O)c2C(=O)c2c(NCCNCCO)ccc(NCCNCCO)c21 [MITOXANTRONE]
Nucleic Acid [2]
  Q: 0.32 µM
L1210
  IC50: 0.4 nM
HT-29
  IC50: 10 nM
Calf thymus DNA [8]
  C50: 0.037 µM
Nucleic Acid [3]
  Q: 0.37 µM
G-361
  IC50: 0.65 nM
Calf thymus DNA [4]
  C50: 0.021 µM
CH1 [6]
  IC50: 2.65 nM
Calf thymus DNA [7]
  Q: 0.34 µM
A2780
  IC50: 0.55 nM
